Measured values published in publication PMC7471454 (Acta Pharmacologica Sinica, 2019).
Entries after “also recorded” stand apart in the source; their conditions may differ.

Experiments:
[1] = biological target: hNav1.7 channels (Homo sapiens, UniProt Q15858); assay: cell-based; details: for inhibitory activity against Nav1.7 (in words): HEK293 cells stably expressing hNav1.7; for activity toward Nav1.7 relative to 10h: higher than that of 10h; for Nav1.7/Nav1.5 selectivity (in words): Nav1.7 versus Nav1.5
[2] = test system: acetic acid-induced writhing in ICR mice; assay: Acetic acid-induced writhing test; type: in vivo, mouse; details: i.p. 30 min before 1.5% acetic acid, writhes counted for 30 min
Method in brief: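 Male ICR mice (22–28 g) received test compound i.p. in 5% DMSO/95% (0.5% carboxymethyl cellulose sodium) at 0.2 mL/10 g, 30 min before i.p. 1.5% acetic acid (10 mL/kg). Writhes, defined as abdominal contraction with body elongation and hind-limb extension, were counted over 30 min under blinded assessment. Indomethacin 30 mg/kg p.o. was given 60 min prior as reference. n = 6–12; one-way ANOVA.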

[3] = test system: native sodium currents in mouse DRG neurons; assay: Native sodium currents in isolated DRG neurons; type: cell-based; details: for reduction of sodium current amplitude: mouse DRG neurons
[4] = biological target: hNav1.5 channels (Homo sapiens, UniProt Q14524); assay: Whole-cell voltage-clamp on human Nav1.5 channels stably expressed in CHL cells; type: cell-based
hNav1.5 channels, sequence (Q14524 whole entry): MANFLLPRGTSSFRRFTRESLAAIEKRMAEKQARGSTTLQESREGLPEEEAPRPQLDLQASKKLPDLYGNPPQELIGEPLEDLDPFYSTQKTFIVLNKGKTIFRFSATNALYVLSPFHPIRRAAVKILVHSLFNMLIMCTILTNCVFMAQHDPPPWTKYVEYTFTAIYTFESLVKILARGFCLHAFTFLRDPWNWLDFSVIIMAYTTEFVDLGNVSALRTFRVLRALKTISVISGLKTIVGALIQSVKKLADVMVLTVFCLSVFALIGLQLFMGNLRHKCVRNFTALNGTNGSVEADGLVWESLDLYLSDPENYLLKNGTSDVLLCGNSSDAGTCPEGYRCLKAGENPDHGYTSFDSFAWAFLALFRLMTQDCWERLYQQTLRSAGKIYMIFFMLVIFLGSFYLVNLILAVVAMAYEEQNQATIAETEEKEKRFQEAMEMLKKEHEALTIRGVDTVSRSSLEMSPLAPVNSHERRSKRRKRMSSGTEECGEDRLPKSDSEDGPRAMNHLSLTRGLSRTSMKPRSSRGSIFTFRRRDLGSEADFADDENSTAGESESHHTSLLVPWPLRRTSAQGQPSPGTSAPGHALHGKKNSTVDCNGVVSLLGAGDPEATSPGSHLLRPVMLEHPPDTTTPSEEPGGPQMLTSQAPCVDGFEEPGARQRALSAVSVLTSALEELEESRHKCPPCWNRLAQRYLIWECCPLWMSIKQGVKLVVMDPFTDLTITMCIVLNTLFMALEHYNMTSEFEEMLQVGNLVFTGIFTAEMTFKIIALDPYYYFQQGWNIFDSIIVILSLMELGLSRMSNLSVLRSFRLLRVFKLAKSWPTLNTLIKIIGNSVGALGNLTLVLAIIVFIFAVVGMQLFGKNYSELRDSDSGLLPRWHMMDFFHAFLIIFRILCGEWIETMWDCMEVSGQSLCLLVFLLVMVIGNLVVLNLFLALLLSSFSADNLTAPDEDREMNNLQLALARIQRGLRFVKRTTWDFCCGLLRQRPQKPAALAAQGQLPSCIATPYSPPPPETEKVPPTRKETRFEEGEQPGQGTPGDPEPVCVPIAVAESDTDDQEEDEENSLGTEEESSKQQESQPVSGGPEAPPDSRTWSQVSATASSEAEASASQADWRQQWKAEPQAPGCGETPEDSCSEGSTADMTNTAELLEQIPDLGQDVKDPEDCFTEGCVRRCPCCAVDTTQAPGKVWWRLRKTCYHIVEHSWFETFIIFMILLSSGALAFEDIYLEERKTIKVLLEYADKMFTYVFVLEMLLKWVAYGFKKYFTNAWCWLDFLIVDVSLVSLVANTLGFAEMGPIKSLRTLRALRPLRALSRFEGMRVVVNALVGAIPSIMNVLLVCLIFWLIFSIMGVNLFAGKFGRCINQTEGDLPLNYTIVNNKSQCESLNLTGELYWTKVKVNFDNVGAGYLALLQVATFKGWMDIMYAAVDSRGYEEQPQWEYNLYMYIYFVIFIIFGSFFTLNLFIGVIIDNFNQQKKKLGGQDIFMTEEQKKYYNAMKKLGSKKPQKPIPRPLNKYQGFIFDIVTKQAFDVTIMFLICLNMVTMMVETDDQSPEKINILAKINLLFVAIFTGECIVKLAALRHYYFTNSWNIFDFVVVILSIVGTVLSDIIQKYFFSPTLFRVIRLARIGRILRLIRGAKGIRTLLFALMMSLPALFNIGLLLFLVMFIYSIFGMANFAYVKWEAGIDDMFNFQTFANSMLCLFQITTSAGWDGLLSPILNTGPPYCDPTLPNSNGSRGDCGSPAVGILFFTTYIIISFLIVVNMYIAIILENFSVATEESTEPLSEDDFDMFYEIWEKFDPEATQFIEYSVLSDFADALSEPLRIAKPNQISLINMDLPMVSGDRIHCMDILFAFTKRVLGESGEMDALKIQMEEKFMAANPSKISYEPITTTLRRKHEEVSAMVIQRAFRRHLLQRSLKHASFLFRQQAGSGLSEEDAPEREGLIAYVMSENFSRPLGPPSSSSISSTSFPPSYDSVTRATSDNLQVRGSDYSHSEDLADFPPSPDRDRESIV
Method in brief: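 CHL cells stably expressing hNav1.5 were selected in G418 (500 µg/mL), plated on poly-L-lysine coverslips and used within 24 h. Whole-cell voltage clamp at room temperature, with CsF pipette and NaCl bath (pH 7.3); DMSO ≤0.5% final. After 5 min at −80 mV: hold −40 mV, 20 ms prepulse to −150 mV, 10 ms pulse to 0 mV at 1 Hz. Peak IDrug/IControl was fitted to a 3-parameter Hill equation for IC50.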

[5] = test system: neuronal excitability of small-diameter DRG neurons; assay: Firing frequency of DRG neurons; type: cell-based, mouse; details: 500 ms current injection, 10 and 100 nmol/L

With CNCC(CC12CCC(c3ccccc31)c1ccccc12)Oc1ccc(S(=O)(=O)Nc2ncns2)cc1C#N (centres unmarked) [9a, 3-cyano-4-((1-(9,10-dihydro-9,10-ethanoanthracen-9-yl)-3-(methylamino)propan-2-yl)oxy)-N-(1,2,4-thiadiazol-5-yl)benzenesulfonamide] the “inhibitory activity against Nav1.7 (in words)” value (shortened to “inhibitory activity”) [1] was “not as good as that of MPT”.

In the case of CCNCC(CC12CCC(c3ccccc31)c1ccccc12)Oc1ccc(S(=O)(=O)Nc2ncns2)cc1C#N (centres unmarked) [9b, 3-cyano-4-((1-(9,10-dihydro-9,10-ethanoanthracen-9-yl)-3-(ethylamino)propan-2-yl)oxy)-N-(1,2,4-thiadiazol-5-yl)benzenesulfonamide], the “inhibitory activity” value [1] is reported as “not as good as that of MPT”.

With CC(C)NCC(CC12CCC(c3ccccc31)c1ccccc12)Oc1ccc(S(=O)(=O)Nc2ncns2)cc1C#N (centres unmarked) [9c, 3-cyano-4-((1-(9,10-dihydro-9,10-ethanoanthracen-9-yl)-3-(isopropylamino)propan-2-yl)oxy)-N-(1,2,4-thiadiazol-5-yl)benzenesulfonamide] the “inhibitory activity” value [1] was “not as good as that of MPT”.

In the case of CCN(C)CC(CCC12CCC(c3ccccc31)c1ccccc12)Oc1ccc(S(=O)(=O)Nc2ncns2)cc1C#N (centres unmarked) [10b, 3-cyano-4-((4-(9,10-dihydro-9,10-ethanoanthracen-9-yl)-1-(ethyl(methyl)amino)butan-2-yl)oxy)-N-(1,2,4-thiadiazol-5-yl)benzenesulfonamide], the “inhibitory activity” value [1] is reported as “weak”.

For CC(C)N(C)CC(CCC12CCC(c3ccccc31)c1ccccc12)Oc1ccc(S(=O)(=O)Nc2ncns2)cc1C#N (centres unmarked) [10c, 3-cyano-4-((4-(9,10-dihydro-9,10-ethanoanthracen-9-yl)-1-(isopropyl(methyl)amino)butan-2-yl)oxy)-N-(1,2,4-thiadiazol-5-yl)benzenesulfonamide], the “inhibitory activity” value [1] was “maintained the activity of 10a”.

With C=CCN(C)CC(CCC12CCC(c3ccccc31)c1ccccc12)Oc1ccc(S(=O)(=O)Nc2ncns2)cc1C#N (centres unmarked) [10d, 4-((1-(allyl(methyl)amino)-4-(9,10-dihydro-9,10-ethanoanthracen-9-yl)butan-2-yl)oxy)-3-cyano-N-(1,2,4-thiadiazol-5-yl)benzenesulfonamide] the “inhibitory activity” value [1] was “weak”.

C#CCN(C)CC(CCC12CCC(c3ccccc31)c1ccccc12)Oc1ccc(S(=O)(=O)Nc2ncns2)cc1C#N (centres unmarked) [10e, 3-cyano-4-((4-(9,10-dihydro-9,10-ethanoanthracen-9-yl)-1-(methyl(prop-2-yn-1-yl)amino)butan-2-yl)oxy)-N-(1,2,4-thiadiazol-5-yl)benzenesulfonamide] was tested, and the “inhibitory activity” value [1] was “maintained the activity of 10a”.

CN(CCc1ccccc1)CC(CCC12CCC(c3ccccc31)c1ccccc12)Oc1ccc(S(=O)(=O)Nc2ncns2)cc1C#N (centres unmarked) [10f, 3-cyano-4-((4-(9,10-dihydro-9,10-ethanoanthracen-9-yl)-1-(methyl(phenethyl)amino)butan-2-yl)oxy)-N-(1,2,4-thiadiazol-5-yl)benzenesulfonamide] was tested, and the “inhibitory activity” value [1] was “weak”.

In the case of CN(Cc1ccc(C(F)(F)F)cc1)CC(CCC12CCC(c3ccccc31)c1ccccc12)Oc1ccc(S(=O)(=O)Nc2ncns2)cc1C#N (centres unmarked) [10g, 3-cyano-4-((4-(9,10-dihydro-9,10-ethanoanthracen-9-yl)-1-(methyl(4-(trifluoromethyl)benzyl)amino)butan-2-yl)oxy)-N-(1,2,4-thiadiazol-5-yl)benzenesulfonamide], the “inhibitory activity” value [1] is reported as “maintained the activity of 10a”.

For CCOCC(CCC12CCC(c3ccccc31)c1ccccc12)Oc1ccc(S(=O)(=O)Nc2ncns2)cc1C#N (centres unmarked) [10i, 3-cyano-4-((4-(9,10-dihydro-9,10-ethanoanthracen-9-yl)-1-ethoxybutan-2-yl)oxy)-N-(1,2,4-thiadiazol-5-yl)benzenesulfonamide], the “activity toward Nav1.7 relative to 10h” value [1] was 10 times.

For N#Cc1cc(S(=O)(=O)Nc2ncns2)ccc1OC(CCC12CCC(c3ccccc31)c1ccccc12)COCc1ccccc1 (centres unmarked) [10j, 4-((1-(benzyloxy)-4-(9,10-dihydro-9,10-ethanoanthracen-9-yl)butan-2-yl)oxy)-3-cyano-N-(1,2,4-thiadiazol-5-yl)benzenesulfonamide], the “activity toward Nav1.7 relative to 10h” value [1] was 10 times.

With CN(C)CCOCC(CCC12CCC(c3ccccc31)c1ccccc12)Oc1ccc(S(=O)(=O)Nc2ncns2)cc1C#N (centres unmarked) [10k, 3-cyano-4-((4-(9,10-dihydro-9,10-ethanoanthracen-9-yl)-1-(2-(dimethylamino)ethoxy)butan-2-yl)oxy)-N-(1,2,4-thiadiazol-5-yl)benzenesulfonamide] the IC50 [1] was ~10 nM and the “Nav1.7/Nav1.5 selectivity (in words)” value [1] was “well maintained”.

For CNCCOCC(CCC12CCC(c3ccccc31)c1ccccc12)Oc1ccc(S(=O)(=O)Nc2ncns2)cc1C#N (centres unmarked) [10l, 3-cyano-4-((4-(9,10-dihydro-9,10-ethanoanthracen-9-yl)-1-(2-(methylamino)ethoxy)butan-2-yl)oxy)-N-(1,2,4-thiadiazol-5-yl)benzenesulfonamide], the IC50 [1] was ~10 nM and the “Nav1.7/Nav1.5 selectivity (in words)” value [1] was “well maintained”.

Molecule CN1CC(OCC(CCC23CCC(c4ccccc42)c2ccccc23)Oc2ccc(S(=O)(=O)Nc3ncns3)cc2C#N)C1 (centres unmarked) [10m, 3-cyano-4-((4-(9,10-dihydro-9,10-ethanoanthracen-9-yl)-1-((1-methylazetidin-3-yl)oxy)butan-2-yl)oxy)-N-(1,2,4-thiadiazol-5-yl)benzenesulfonamide] has an IC50 [1] of 2.98 nM.

In the case of N#Cc1cc(S(=O)(=O)Nc2ncns2)ccc1OC(CCC12CCC(c3ccccc31)c1ccccc12)COCCN1CCC1 (centres unmarked) [10n, 4-((1-(2-(azetidin-1-yl)ethoxy)-4-(9,10-dihydro-9,10-ethanoanthracen-9-yl)butan-2-yl)oxy)-3-cyano-N-(1,2,4-thiadiazol-5-yl)benzenesulfonamide], the IC50 [1] is reported as 5.38 nM and the “Nav1.7/Nav1.5 selectivity (in words)” value [1] is reported as “good selectivity”.

In the case of N#Cc1cc(S(=O)(=O)Nc2ncns2)ccc1OC(CCC12CCC(c3ccccc31)c1ccccc12)COCCN1CCCC1 (centres unmarked) [10o, 3-cyano-4-((4-(9,10-dihydro-9,10-ethanoanthracen-9-yl)-1-(2-(pyrrolidin-1-yl)ethoxy)butan-2-yl)oxy)-N-(1,2,4-thiadiazol-5-yl)benzenesulfonamide], the “effect on acetic acid-induced writhing (in words)” value [2] is reported as “dose-dependently decreased”, the “reduction of sodium current amplitude” value ([3]; 10 nmol/L) is reported as 24% ± 6% and the “reduction of sodium current amplitude” value ([3]; 100 nmol/L) is reported as 40% ± 6%. For the same molecule, the “effect on native sodium currents (in words)” value ([3]; mouse small-sized DRG neurons, 10 and 100 nmol/L) was “dose-dependently decreased the sodium currents”, the IC50 [1] was 0.64 ± 0.3 nM and the “selectivity for Nav1.7 over Nav1.5” value ([1]; from the Nav1.5 and Nav1.7 IC50) was > 50 000 times. For the same molecule, the IC50 [4] was 33600 nM and the “effect on action potentials / firing frequency (in words)” value [5] was “dramatically suppressed depolarizing current-elicited neuronal discharge; also recorded: dose-dependently suppressed”.

N#Cc1cc(S(=O)(=O)Nc2ncns2)ccc1OC(CCC12CCC(c3ccccc31)c1ccccc12)COCCN1CCCCC1 (centres unmarked) [10p, 3-cyano-4-((4-(9,10-dihydro-9,10-ethanoanthracen-9-yl)-1-(2-(piperidin-1-yl)ethoxy)butan-2-yl)oxy)-N-(1,2,4-thiadiazol-5-yl)benzenesulfonamide] was tested, and the IC50 [1] was 12.5 nM and the “Nav1.7/Nav1.5 selectivity (in words)” value [1] was “good selectivity”.

With N#Cc1cc(S(=O)(=O)Nc2ncns2)ccc1OC(CCC12CCC(c3ccccc31)c1ccccc12)COCCN1CCOCC1 (centres unmarked) [10q, 3-cyano-4-((4-(9,10-dihydro-9,10-ethanoanthracen-9-yl)-1-(2-morpholinoethoxy)butan-2-yl)oxy)-N-(1,2,4-thiadiazol-5-yl)benzenesulfonamide] the IC50 [1] was 33.5 nM and the “Nav1.7/Nav1.5 selectivity (in words)” value [1] was “good selectivity”.

Nc1[nH]ncc1-c1cc(Cl)ccc1Oc1cc(F)c(S(=O)(=O)Nc2cscn2)cc1Cl [PF-05089771, 4-[2-(5-Amino-1H-pyrazol-4-yl)-4-chlorophenoxy]-5-chloro-2-fluoro-N-1,3-thiazol-4-ylbenzenesulfonamide, reference compound] was tested, and the “effect on acetic acid-induced writhing (in words)” value [2] was “dose-dependently decreased” and the “effect on action potentials / firing frequency (in words)” value [5] was “dose-dependently suppressed”.
